From PubChem BioAssay come the findings set out here.

The structures appear in SMILES notation. Calls of active or inactive are those of the source.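 Rule for the calls, unless noted: active = a full or partial loss of lipid-probe fluorescence in the fish gall bladder, intestine or both, judged by eye; inactive = no fluorescence loss, or compound toxic to the fish.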

Assay [1] can be described thus: inhibitors of TNFa-induced NFkB p65 translocation, primary screen, imaging, HUVEC, MLSMR starter and 10KST1 sets (AID 438;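 active = inhibition above 20% together with a positive visual image hit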;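 note: compound added about 3h40 before a 20 min TNFalpha stimulation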;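 for inhibition: signal is the nuclear over cytoplasmic p65 intensity ratio per well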). Conditions: HUVEC TNFa-induced p65 nuclear translocation; cell count: measured here: nuclei count (cytotoxicity indicator), at 2.08 µM; inhibition: at 2 µM, stronger effect = higher value, 0% TNFa-plus-vehicle, 100% no-TNFa wells.
The nature of assay [2]: endothelial E-selectin expression blockers – imaging, HUVEC, immunofluorescence, MLSMR starter and 10KST1 sets, primary screen (AID 487;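 active = visually confirmed hit in the image check and inhibition above 20%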;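 for inhibition: signal is fraction of cell area covered by stained E-selectin grains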;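 for nuclei count: 100% = median nuclei count of all wells on the same plate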). Conditions: HUVEC TNFalpha-induced E-selectin immunofluorescence imaging, at 2 µM; inhibition: stronger effect = higher value; nuclei count: measured here: cell number, toxicity.
The nature of assay [3]: Primary imaging screen for DUSP6 inhibitors that restore phospho-Erk in transfected HeLa cells, chemical complementation (AID 609;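 active = compounds giving at least 50% inhibition in the cell-based MKP-3 phosphatase rescue imaging test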;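 for inhibition: phospho-Erk level distribution per well compared with pooled transfected vehicle control wells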). The note with it: HeLa MKP-3 transfected, phospho-Erk imaging KS statistic, at 10 µM, cells stimulated with TPA for 15 min.
In assay [4] the target is Dual specificity protein phosphatase 6 (Homo sapiens) (UniProt Q16828). The assay is described as above. Conditions: HeLa MKP-3 transfected, phospho-Erk imaging KS statistic; at 10 µM; stronger effect = higher value; cells stimulated with TPA for 15 min.
Dual specificity protein phosphatase 6 (Homo sapiens), sequence (Q16828 whole entry, looked up): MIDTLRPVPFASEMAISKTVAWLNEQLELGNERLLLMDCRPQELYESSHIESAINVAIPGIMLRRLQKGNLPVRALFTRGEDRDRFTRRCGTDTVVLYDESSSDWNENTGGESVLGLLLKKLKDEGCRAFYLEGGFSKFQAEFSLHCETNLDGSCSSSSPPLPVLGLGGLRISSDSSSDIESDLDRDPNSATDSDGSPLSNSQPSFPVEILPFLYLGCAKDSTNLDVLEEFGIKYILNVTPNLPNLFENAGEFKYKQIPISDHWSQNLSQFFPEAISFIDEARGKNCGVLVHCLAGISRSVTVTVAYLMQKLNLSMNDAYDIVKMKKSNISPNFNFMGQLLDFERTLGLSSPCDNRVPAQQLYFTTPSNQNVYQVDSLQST
In assay [5] the target is Voltage-gated potassium channel subunit beta-2 (Rattus norvegicus) (UniProt P62483). As to the kind of experiment: inhibitors of rat Kvbeta2 reductase activity – biochemical, NADPH fluorescence, primary screen (AID 622;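 active = fluorescence slope higher than the sample average by over 3 SD, cut at about -0.22 in these data, passing the limit was not always enough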;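 note: slope of raw intensity against log time taken from 70 to 1610 s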). The note with it: recombinant KvBeta, 4-cyanobenzaldehyde reduction, at 10 µM, stronger effect = higher value.
Voltage-gated potassium channel subunit beta-2 (Rattus norvegicus), sequence (P62483 whole entry, looked up): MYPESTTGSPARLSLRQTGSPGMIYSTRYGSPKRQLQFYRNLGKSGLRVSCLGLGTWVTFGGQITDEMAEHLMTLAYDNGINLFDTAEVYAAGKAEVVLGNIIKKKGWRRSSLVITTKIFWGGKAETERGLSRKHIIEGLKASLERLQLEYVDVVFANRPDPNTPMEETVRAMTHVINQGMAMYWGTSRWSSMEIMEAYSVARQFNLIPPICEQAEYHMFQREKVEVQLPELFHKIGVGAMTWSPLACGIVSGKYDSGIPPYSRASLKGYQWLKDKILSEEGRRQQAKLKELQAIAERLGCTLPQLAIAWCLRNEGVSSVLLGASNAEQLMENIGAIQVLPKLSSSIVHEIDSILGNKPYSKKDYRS
The target is the same in assay [6]. The assay is described as follows: enhancers of rat Kvbeta2 NADPH turnover – biochemical, NADPH fluorescence, primary screen (AID 623;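 active = NADPH fluorescence slope more negative than the mean of all samples by about 3 SD, 99.7% confidence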;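 note: fluorescence intensity change per second fitted from 20 to 320 s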). The note with it: Recombinant KvBeta, NADPH fluorescence decrease slope, 10 min; at 10 µM; stronger effect = lower value.
Assay [7] concerns the target Muscarinic acetylcholine receptor M4 (Homo sapiens) (UniProt P08173). As to the kind of experiment: M4-linked GIRK flux change, two-sided – cell-based, HEK293 M4/GIRK, thallium flux, BTC-AM, M4 allosteric agonist project, primary screen (AID 625;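 active = fluorescence slope after compound addition differing from the mean of all tested samples at 99.7% confidence, mostly higher but some lower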;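 note: thallium influx through GIRK channels coupled to M4 in HEK293 cells with BTC-AM dye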). The note with it: at 10 µM, actives lie on both sides. The gist of the method:
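Assay system: HEK293 cells with M4 receptor and GIRK channels / Controls: carbachol and DMSO controls / Schedule: 1 h dye loading, 2 min kinetic read / Technique: kinetic fluorescence with BTC-AM dye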

Assay [8] in a line: inhibitors of larval lipid processing in zebrafish, primary screen, whole organism, PED6 fluorescence, gall bladder and intestine (AID 686).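 Note: larvae 5 to 7 days old with five fish per well; signal comes from phospholipase A2 cleavage of quenched PED6 carried via bile.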 The note with it: Zebrafish larvae PED6 lipid processing, fluorescence scoring; screened at 20 µM (by protocol). In outline: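 Doses: 20 µM single dose. Test system: live zebrafish larvae aged 5-7 days, whole organism. Quantity: five larvae per well. Measured by: By-eye fluorescence microscopy. Reagent: ingested quenched lipid PED6 at 100 nM. Read-out: visual per-well fluorescence inhibition score. Times: overnight exposure of larvae to compound plus PED6.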

Assay [9] can be described thus: loss of swimming-algae plug formation – whole organism, Chlamydomonas reinhardtii, WT vs cilia-less mutant, absorbance, 96-well, primary screen (AID 463189;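 active = inhibition at or above 50% relative to wild type and mutant plate controls; inactive = inhibition below 50%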;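 note: 0% = wild type cc124 cells in DMSO and 100% = ciliumless bld1 mutant cells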). The note with it: Chlamydomonas reinhardtii gravitaxis, OD600 absorbance, 2 days; at 10 µM; stronger effect = higher value.
[10] abbreviates: measured here: cell density z-score.
Where [11] appears, read: measured here: nuclear c-Myc green intensity z-score.
The mark [12] stands for this setting: measured here: nuclear pErk red intensity z-score, stronger effect = higher value.

Muscarinic acetylcholine receptor M4 (Homo sapiens), sequence (P08173 whole entry, looked up): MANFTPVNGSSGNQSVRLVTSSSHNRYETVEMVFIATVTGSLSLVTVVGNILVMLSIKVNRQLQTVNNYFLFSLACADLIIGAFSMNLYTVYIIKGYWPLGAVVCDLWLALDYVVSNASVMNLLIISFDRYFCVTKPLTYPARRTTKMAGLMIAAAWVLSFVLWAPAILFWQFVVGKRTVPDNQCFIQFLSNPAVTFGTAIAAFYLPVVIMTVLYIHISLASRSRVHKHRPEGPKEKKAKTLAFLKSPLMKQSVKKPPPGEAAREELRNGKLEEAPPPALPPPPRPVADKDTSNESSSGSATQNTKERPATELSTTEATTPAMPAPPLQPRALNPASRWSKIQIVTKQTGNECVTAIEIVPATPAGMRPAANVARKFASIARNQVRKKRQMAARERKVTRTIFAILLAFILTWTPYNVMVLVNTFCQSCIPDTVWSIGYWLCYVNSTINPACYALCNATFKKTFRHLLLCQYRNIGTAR

Broadly, the inhibition is the relative decrease from the control value, in per cent. Take `OCCOCCNc1ncnc2c1cnn2-c1ccc(Cl)cc1`: the cell count in assay [1] was determined as 578. The inhibition in assay [1] is -11.9% (inactive); in assay [2], -74.5% (inactive); in assay [4], -4.59% (inactive); in [9], 26.1% (inactive). The compound further displayed a nuclei count in assay [2] of 181%. For the same compound, the z-score is 0.588 in assay [3] (setting [10]), -0.286 in [3] (setting [11]) and 0.737 in assay [3] (setting [12]). For the same compound, the fluorescence slope was -0.308 (inactive) in assay [5] and 0.00585 (inactive) in [7]. Also, the NADPH fluorescence slope in [6] was -2.8e-05 (inactive). The result in [8] was inactive.
Consider `CCC(C(=O)Nc1nccs1)(C(F)(F)F)C(F)(F)F`, for which, in [1], the cell count stood at 719. The inhibition in assay [1] was -18.9% (inactive); in assay [2], -106% (inactive); in assay [4], 5.95% (inactive); in assay [9], 0.594% (inactive). This compound registered a nuclei count in assay [2] of 203%. In addition, the z-score was 0.755 in assay [3] (setting [10]), 0.213 in assay [3] (setting [11]) and 0.296 in assay [3] (setting [12]). Also, the values for the fluorescence slope in [5] and in assay [7] were -0.49 (inactive) and 0.00509 (inactive), respectively. Further, the NADPH fluorescence slope in [6] was -6.4e-05 (inactive). In assay [8], the outcome was inactive.
As to `N#Cc1nc(COc2ccccc2Cl)oc1NCc1ccc(F)cc1`, the cell count in assay [1] came to 432. Moreover, the inhibition in assay [1] is -1.7% (inactive); in assay [2], -89.3% (inactive); in assay [4], 2.71% (inactive); in assay [9], -1.44% (inactive). The compound also showed a nuclei count in assay [2] of 182%. Further, the z-score in assay [3] (setting [10]) is -1.38; in assay [3] (setting [11]) it was 0.104; in assay [3] (setting [12]), 0.625. The fluorescence slope was -0.373 (inactive) in assay [5] and 0.00509 (inactive) in assay [7]. Further, the NADPH fluorescence slope in assay [6] was -3.8e-05 (inactive). Besides, the call in assay [8] was inactive.
With `Cn1c[n+](C)cc1/C=N/O`, in assay [1], the cell count amounted to 710. For the same compound, the inhibition in assay [1] is -2% (inactive); in assay [2], -108% (inactive); in assay [4], 0.671% (inactive); in [9] it was -4.46% (inactive). Further, the nuclei count in assay [2] was 159%. Further, the z-score in assay [3] (setting [10]) was -0.468; in [3] (setting [11]) it was 0.134; in assay [3] (setting [12]), -0.77. Besides, the fluorescence slope was -0.459 (inactive) in assay [5] and 0.00537 (inactive) in assay [7]. Besides, in assay [6], the NADPH fluorescence slope is -6.2e-05 (inactive). Besides, the compound was classed as inactive in assay [8].
For the compound `COC(=O)C(NC(=O)c1ccc(F)cc1)(Nc1nc(C)cs1)C(F)(F)F` (stereo unspecified), the cell count in assay [1] came to 695. The inhibition in assay [1] was -6.3% (inactive); in [2], -18.4% (inactive); in assay [4] it was -3.95% (inactive); in [9] it was 7.8% (inactive). In assay [2], this compound returned a nuclei count of 151%. Besides, the z-score is -0.266 in [3] (setting [10]), -0.66 in assay [3] (setting [11]) and 0.98 in [3] (setting [12]). For the same compound, the fluorescence slope in assay [5] is -0.444 (inactive); in [7], 0.00339 (inactive). Further, the NADPH fluorescence slope in [6] was -4.6e-05 (inactive). Further, the result in [8] was inactive.
As to `CN(C)C(=O)COn1c(SCC(=O)N(C)C)nc2ccccc2c1=O`, the cell count in assay [1] was found to be 739. Also, the inhibition in assay [1] was 2% (inactive); in assay [2] it was -47.5% (inactive); in assay [4] it was 0.671% (inactive); in assay [9], 0.936% (inactive). The compound further returned a nuclei count in [2] of 191%. The z-score in assay [3] (setting [10]) was -0.833; in assay [3] (setting [11]), -0.176; in assay [3] (setting [12]), 1.1. The fluorescence slope was -0.428 (inactive) in assay [5] and 0.00719 (inactive) in assay [7]. For the same compound, the NADPH fluorescence slope in [6] was -3.4e-05 (inactive). In addition, the compound was called inactive in [8].
With `O=C(CN1C2=NCCN2c2ccccc21)N1CCOCC1`, in assay [1], the cell count was 629. In addition, the inhibition is 11% (inactive) in assay [1], -7.9% (inactive) in [2], -7.67% (inactive) in assay [4] and -8.14% (inactive) in assay [9]. This compound also showed a nuclei count in assay [2] of 115%. The z-score is 0.036 in assay [3] (setting [10]), -0.429 in [3] (setting [11]) and -0.703 in assay [3] (setting [12]). The fluorescence slope in assay [5] was -0.447 (inactive); in assay [7], 0.00508 (inactive). Also, the NADPH fluorescence slope in [6] is -4.9e-05 (inactive). In addition, the outcome in [8] was inactive.
